Measurements from ChEMBL document CHEMBL3272012, “5-(Tetradecyloxy)-2-furancarboxylic acid and related hypolipidemic fatty acid-like alkyloxyarylcarboxylic acids” (J Med Chem, 1977).
Each block holds one molecule with its values, some of them ahead of it.

Columns and labels:
[1] = system: Rattus norvegicus; assay: Hypolipidemic activity in Wistar rat assessed as reduction in plasma cholesterol level at 420 umol/kg/day administered through diet for 10 days; assay type: functional; details: 240 h
Procedure, shortened: (§1)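 Young male Wistar rats, 170-190 g initial weight, groups of six, given compound mixed thoroughly into Purina Lab Chow ad libitum for 4 or 10 days as stated. Daily dose calculated from food consumption and body weight. Bled by cardiac puncture at end of treatment; plasma cholesterol measured by automated procedure. Expressed as percent reduction versus simultaneous untreated control group; Student's t test.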

[2] = system: Rattus norvegicus; assay: Hypolipidemic activity in Wistar rat assessed as reduction in plasma triglyceride level at 420 umol/kg/day administered through diet for 10 days; assay type: functional; details: 240 h
Procedure, shortened: (§2)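 Young male Wistar rats (initial weight 170-190 g), groups of six, fed compound mixed into Purina Lab Chow ad libitum for 4 or 10 days; daily dose calculated from food consumption and body weight. Bled by cardiac puncture; plasma cholesterol and triglycerides by automated procedures; percent reduction versus simultaneous untreated controls, Student's t test.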

[3] = system: Rattus norvegicus; assay: Increase in liver weight in Wistar rat at 420 umol/kg/day administered through diet for 10 days; assay type: ADME, organism-based; details: in vivo, po, 240 h
[4] = system: Rattus norvegicus; assay: Increase in cholesterol level in Wistar rat liver at 420 umol/kg/day administered through diet for 10 days; assay type: ADME, organism-based; details: in vivo, po, 240 h
Procedure, shortened: (§3)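 Male Wistar rats (170-190 g), six per group, given compound by admixture to lab chow ad libitum for 4 or 10 days, dose derived from food intake. Liver cholesterol determined by automated procedure, expressed as mg/g wet tissue, compared with an untreated control group by Student's t test.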

[5] = system: Rattus norvegicus; assay: Hypolipidemic activity in Wistar rat assessed as reduction in plasma cholesterol level at 430 umol/kg/day administered through diet for 4 days; assay type: functional; details: 96 h; procedure, shortened: as §1
[6] = system: Rattus norvegicus; assay: Increase in cholesterol level in Wistar rat liver at 430 umol/kg/day administered through diet for 4 days; assay type: ADME, organism-based; details: in vivo, po, 96 h; procedure, shortened: as §3
[7] = system: Rattus norvegicus; assay: Increase in liver weight in Wistar rat at 430 umol/kg/day administered through diet for 4 days; assay type: ADME, organism-based; details: in vivo, po, 96 h
Procedure, shortened: (§4)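 Male Wistar rats (170-190 g initial), groups of six, dosed via diet ad libitum for 4 or 10 days, daily dose from food consumption. Liver wet weight measured, expressed as g/100 g final body weight, compared with untreated controls run simultaneously.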

[8] = system: Rattus norvegicus; assay: Hypolipidemic activity in Wistar rat assessed as reduction in plasma triglyceride level at 430 umol/kg/day administered through diet for 4 days; assay type: functional; details: 96 h; procedure, shortened: as §2
[9] = system: Rattus norvegicus; assay: Increase in liver weight in Wistar rat at 381 umol/kg/day administered through diet for 4 days; assay type: ADME, organism-based; details: in vivo, po, 96 h
[10] = system: Rattus norvegicus; assay: Hypolipidemic activity in Wistar rat assessed as reduction in plasma cholesterol level at 381 umol/kg/day administered through diet for 4 days; assay type: functional; details: 96 h
Procedure, shortened: (§5)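 Young male Wistar rats, 170-190 g at start, in groups of six, given compound mixed into Purina Lab Chow ad libitum for 4 or 10 days as stated. Daily dose was calculated from food consumption and body weight. Plasma was taken by cardiac puncture at the end and cholesterol measured by automated procedure. Results are % reduction versus a concurrent untreated control group, with Student's t test.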

[11] = system: Rattus norvegicus; assay: Hypolipidemic activity in Wistar rat assessed as reduction in plasma triglyceride level at 381 umol/kg/day administered through diet for 4 days; assay type: functional; details: 96 h
Procedure, shortened: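 Young male Wistar rats (170-190 g initial weight), groups of six, fed test compound mixed into Purina Lab Chow ad libitum; daily dose calculated from food consumption and body weight. Bled by cardiac puncture at end of treatment; plasma triglycerides measured by automated procedure. Results given as percent reduction versus a simultaneous untreated control group, with significance by Student's t test.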

[12] = system: Rattus norvegicus; assay: Hypolipidemic activity in Wistar rat assessed as reduction in plasma triglyceride level at 505 umol/kg/day administered through diet for 4 days; assay type: functional; details: 96 h
[13] = system: Rattus norvegicus; assay: Increase in liver weight in Wistar rat at 505 umol/kg/day administered through diet for 4 days; assay type: ADME, organism-based; details: in vivo, po, 96 h
[14] = system: Rattus norvegicus; assay: Hypolipidemic activity in Wistar rat assessed as reduction in plasma cholesterol level at 505 umol/kg/day administered through diet for 4 days; assay type: functional; details: 96 h; procedure, shortened: as §1
[15] = system: Rattus norvegicus; assay: Hypolipidemic activity in Wistar rat assessed as reduction in plasma triglyceride level at 482 umol/kg/day administered through diet for 4 days; assay type: functional; details: 96 h; procedure, shortened: as §2
[16] = system: Rattus norvegicus; assay: Hypolipidemic activity in Wistar rat assessed as reduction in plasma cholesterol level at 482 umol/kg/day administered through diet for 4 days; assay type: functional; details: 96 h; procedure, shortened: as §1
[17] = system: Rattus norvegicus; assay: Increase in liver weight in Wistar rat at 482 umol/kg/day administered through diet for 4 days; assay type: ADME, organism-based; details: in vivo, po, 96 h; procedure, shortened: as §4
[18] = system: Rattus norvegicus; assay: Hypolipidemic activity in Wistar rat assessed as reduction in plasma cholesterol level at 480 umol/kg/day administered through diet for 4 days; assay type: functional; details: 96 h; procedure, shortened: as §1
[19] = system: Rattus norvegicus; assay: Increase in liver weight in Wistar rat at 480 umol/kg/day administered through diet for 4 days; assay type: ADME, organism-based; details: in vivo, po, 96 h
[20] = system: Rattus norvegicus; assay: Hypolipidemic activity in Wistar rat assessed as reduction in plasma triglyceride level at 480 umol/kg/day administered through diet for 4 days; assay type: functional; details: 96 h
[21] = system: Rattus norvegicus; assay: Hypolipidemic activity in Wistar rat assessed as reduction in plasma triglyceride level at 489 umol/kg/day administered through diet for 4 days; assay type: functional; details: 96 h
[22] = system: Rattus norvegicus; assay: Hypolipidemic activity in Wistar rat assessed as reduction in plasma cholesterol level at 489 umol/kg/day administered through diet for 4 days; assay type: functional; details: 96 h; procedure, shortened: as §1
[23] = system: Rattus norvegicus; assay: Hypolipidemic activity in Wistar rat assessed as reduction in plasma cholesterol level at 401 umol/kg/day administered through diet for 4 days; assay type: functional; details: 96 h; procedure, shortened: as §5
[24] = system: Rattus norvegicus; assay: Hypolipidemic activity in Wistar rat assessed as reduction in plasma triglyceride level at 401 umol/kg/day administered through diet for 4 days; assay type: functional; details: 96 h; procedure, shortened: as §2
[25] = system: Rattus norvegicus; assay: Increase in liver weight in Wistar rat at 401 umol/kg/day administered through diet for 4 days; assay type: ADME, organism-based; details: in vivo, po, 96 h; procedure, shortened: as §4
[26] = system: Rattus norvegicus; assay: Increase in liver weight in Wistar rat at 418 umol/kg/day administered through diet for 4 days; assay type: ADME, organism-based; details: in vivo, po, 96 h; procedure, shortened: as §4
[27] = system: Rattus norvegicus; assay: Hypolipidemic activity in Wistar rat assessed as reduction in plasma cholesterol level at 418 umol/kg/day administered through diet for 4 days; assay type: functional; details: 96 h; procedure, shortened: as §1
[28] = system: Rattus norvegicus; assay: Hypolipidemic activity in Wistar rat assessed as reduction in plasma triglyceride level at 418 umol/kg/day administered through diet for 4 days; assay type: functional; details: 96 h; procedure, shortened: as §2
[29] = system: Rattus norvegicus; assay: Hypolipidemic activity in Wistar rat assessed as reduction in plasma triglyceride level at 439 umol/kg/day administered through diet for 4 days; assay type: functional; details: 96 h; procedure, shortened: as §2
[30] = system: Rattus norvegicus; assay: Increase in liver weight in Wistar rat at 439 umol/kg/day administered through diet for 4 days; assay type: ADME, organism-based; details: in vivo, po, 96 h; procedure, shortened: as §4
[31] = system: Rattus norvegicus; assay: Hypolipidemic activity in Wistar rat assessed as reduction in plasma cholesterol level at 439 umol/kg/day administered through diet for 4 days; assay type: functional; details: 96 h; procedure, shortened: as §1
[32] = system: Rattus norvegicus; assay: Hypolipidemic activity in Wistar rat assessed as reduction in plasma triglyceride level at 439 umol/kg/day administered through diet for 10 days; assay type: functional; details: 240 h; procedure, shortened: as §2
[33] = system: Rattus norvegicus; assay: Hypolipidemic activity in Wistar rat assessed as reduction in plasma cholesterol level at 439 umol/kg/day administered through diet for 10 days; assay type: functional; details: 240 h; procedure, shortened: as §1
[34] = system: Rattus norvegicus; assay: Increase in liver weight in Wistar rat at 439 umol/kg/day administered through diet for 10 days; assay type: ADME, organism-based; details: in vivo, po, 240 h; procedure, shortened: as §4
[35] = system: Rattus norvegicus; assay: Hypolipidemic activity in Wistar rat assessed as reduction in plasma triglyceride level at 419 umol/kg/day administered through diet for 10 days; assay type: functional; details: 240 h; procedure, shortened: as §2
[36] = system: Rattus norvegicus; assay: Increase in cholesterol level in Wistar rat liver at 419 umol/kg/day administered through diet for 10 days; assay type: ADME, organism-based; details: in vivo, po, 240 h; procedure, shortened: as §3
[37] = system: Rattus norvegicus; assay: Hypolipidemic activity in Wistar rat assessed as reduction in plasma cholesterol level at 419 umol/kg/day administered through diet for 10 days; assay type: functional; details: 240 h; procedure, shortened: as §1
[38] = system: Rattus norvegicus; assay: Increase in liver weight in Wistar rat at 419 umol/kg/day administered through diet for 10 days; assay type: ADME, organism-based; details: in vivo, po, 240 h; procedure, shortened: as §4
[39] = system: Rattus norvegicus; assay: Hypolipidemic activity in Wistar rat assessed as reduction in plasma triglyceride level at 471 umol/kg/day administered through diet for 4 days; assay type: functional; details: 96 h
[40] = system: Rattus norvegicus; assay: Increase in liver weight in Wistar rat at 471 umol/kg/day administered through diet for 4 days; assay type: ADME, organism-based; details: in vivo, po, 96 h
[41] = system: Rattus norvegicus; assay: Hypolipidemic activity in Wistar rat assessed as reduction in plasma cholesterol level at 471 umol/kg/day administered through diet for 4 days; assay type: functional; details: 96 h; procedure, shortened: as §1

Activity [3]: 0%
Activity [4]: 3%
Compound: CCCCCCCCCCCCCCOc1ccc(SCC(=O)O)cc1
inhibition in vivo at 420 µmol/kg [1]: 16%
inhibition in vivo at 420 µmol/kg [2]: 11%

Activity [6]: 18%
Activity [7]: 3%
Compound: CCCCCCCCCCCCCCOc1ccc(/C=C/C(=O)OC)cc1
inhibition in vivo at 430 µmol/kg [5]: 28%
inhibition in vivo at 430 µmol/kg [8]: 67%

Activity [9]: 0%
Compound: CCCCCCCCCCCCCCOc1c(Cl)cc(C(=O)OC)cc1Cl
inhibition in vivo at 381 µmol/kg [10]: 1%
inhibition in vivo at 381 µmol/kg [11]: 73%

Activity [13]: 4%
Compound: CCCCCCCCCCCCOc1cccc(C(=O)OC)c1
inhibition in vivo at 505 µmol/kg [12]: 55%
inhibition in vivo at 505 µmol/kg [14]: 7%

Activity [17]: 4%
Compound: CCCCCCCCCCCCCCOc1ccc(C#N)cc1
inhibition in vivo at 482 µmol/kg [15]: 6%
inhibition in vivo at 482 µmol/kg [16]: 10%

Activity [19]: 1%
Compound: CCCCCCCCCCCCCCOc1ccc(-c2nnn[nH]2)cc1
inhibition in vivo at 480 µmol/kg [18]: 0%
inhibition in vivo at 480 µmol/kg [20]: 0%

Compound: CCCCCCCCCCCC(=O)Nc1ccc(C(=O)OCC)cc1
inhibition in vivo at 489 µmol/kg [21]: 0%
inhibition in vivo at 489 µmol/kg [22]: 0%

Activity [25]: 0%
Activity [7]: 3%
Compound: CCCCCCCCCCCCCCCCOc1cccc(C(=O)OC)c1
inhibition in vivo at 401 µmol/kg [23]: 0%
inhibition in vivo at 401 µmol/kg [24]: 0%
inhibition in vivo at 430 µmol/kg [5]: 0%
inhibition in vivo at 430 µmol/kg [8]: 0%

Activity [26]: 0%
Compound: CCCCCCCCCCCCCCOc1ccc(C(=O)OCC)cc1Cl
inhibition in vivo at 418 µmol/kg [27]: 0%
inhibition in vivo at 418 µmol/kg [28]: 0%

Activity [30]: 1%
Compound: CCCCCCCCCCCCCCOc1ccc(C(=O)OCC)c(O)c1
inhibition in vivo at 439 µmol/kg [29]: 0%
inhibition in vivo at 439 µmol/kg [31]: 0%

Activity [34]: 8%
Compound: CCCCCCCCCCCCCCOc1ccc(C(=O)CC(N)=O)cc1
inhibition in vivo at 439 µmol/kg [32]: 3%
inhibition in vivo at 439 µmol/kg [33]: 4%

Activity [36]: 17%
Activity [38]: 5%
Compound: CCCCCCCCCCCCCCCCOc1ccc(C(=O)O)cc1
inhibition in vivo at 419 µmol/kg [35]: 55%
inhibition in vivo at 419 µmol/kg [37]: 15%

Activity [40]: 5%
Compound: CCCCCCCCCCCCCCOc1ccc(C(=O)O)c(C)c1
inhibition in vivo at 471 µmol/kg [39]: 27%
inhibition in vivo at 471 µmol/kg [41]: 6%
